According to the EternaBench riboswitch data:

Test system: MS2 coat protein
Test: apparent Kd, MS2 coat protein; higher = weaker binding; RNA-MaP array; FMN 200 µM where present
Method in brief: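 Green signal was scaled to red-channel RNA signal and control-cluster median Fmax, and the apparent Kd was taken as the median of filtered per-cluster binding-curve fits. The binding series used SNAP-549-labelled MS2 coat protein from 0.7 or 1.5 nM, doubling to 3 µM, on designs transcribed by stalled E. coli RNA polymerase on Illumina sequencing-chip clusters. Each series ran without and then with constant ligand in 100 mM Tris-HCl pH 7.5, 80 mM KCl, 4 mM MgCl2, BSA, DTT, yeast tRNA and Tween-20.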

[1] = designed as: OFF switch for flavin mononucleotide, no ligand
[2] = ligand present: flavin mononucleotide, designed as: OFF switch for flavin mononucleotide
[3] = designed as: ON switch for flavin mononucleotide, no ligand
[4] = ligand present: flavin mononucleotide, designed as: ON switch for flavin mononucleotide

Sequence | apparent Kd [1] | apparent Kd [2] | apparent Kd [3] | apparent Kd [4]
UUAUUAGCAGGAUAUAUCCAGGAUUACAUGAGGAUCACCCAUGUGACCGCUUGAAAUUCUAUAGAAGGGCUUUAUU | 33.2 nM | 36.4 nM |  | 
AACUAGUCAGGAUAUACGAACAUGUCAAAAAACAUGAAGGGACAUGAGGAUCACCCAUGUAGAAGGGACUAGCA | 37.8 nM | 223 nM |  | 
ACAAGAUCAGGAUAUACAUGAGGAUCACCCAUGUAUAUAAAAAAAGGGCUUUCUACAUGUAGAAGGGAUCUUGU | 29.9 nM | 37 nM |  | 
ACCGGUGUAGGAUAUAUCUGGGAUGAAGAUGAUCCUGCUAAACAUGAGGAUCACCCAUGUAGAAGGAUGCCUGG | 83.6 nM | 178 nM |  | 
ACUAGAUGAGGAUAUGCAUAUUUUCGUGUUCUUCUAGAUUAACAUGAGGAUCACCCAUGUAGAAGGCGUCUGGU | 30.7 nM | 62 nM |  | 
CUCUUGUAAGGAUAUCACCACACAAAAAAAAAAAAGUGUGGUGAGAAGGUACAUGAGGAUCACCCAUGUACUAA | 23 nM | 22.5 nM |  | 
CAGUGUAGUUAGGAUAUCGGGUCGGUUGGGCGCUGAGAAGGAACUACAUGAGGAUCACCCAUGUGGGCUCUUCU | 19.5 nM | 37.1 nM |  | 
AAUUAUUGAUGAGGAUAUUGUGGUGAAACACGACGAGAAGGCAUAUGUCACAUGAGGAUCACCCAUGUGAGCCUUGUGCAUAUA | 19.9 nM | 18.9 nM |  | 
CCUAAGGAGGUAGGAUAUAGUGUGGUGGCCGGGCUCCCACGGCGAGCGGCACUAGAAGGAUCGCUACAUGAGGAUCACCCAUGU |  |  | 10.2 nM | 9.71 nM
AGCUGUGGCCGAGGAUAUCUAAAACUCAAAACCGAAAUAUAAUCGGACAUGAGGAUCACCCAUGUAGAGAAGGCGGUCUCAGCA | 78.8 nM | 157 nM |  | 
AAGAAACAUGAGGAUCACCCAUGUGAGGAUAUACGAUGCUAAGCGUAAGCUUAGUAUCGUAGAAGGCACAAAGG | 131 nM | 311 nM |  | 
UGAUCUUUUGUUAGGAUAUGCUGGGUUUUUUCUCAGCAGAAGGGACAUGAGGAUCACCCAUGUUUUGUCAUAAA | 18.9 nM | 47.6 nM |  | 
UGCAGCGUGCACAUGAGGAUCACCCAUGUGCCAGUGAACGCACAGGAUAUGCAAUCGUACGGCUAGCAGAAGGGUGGGUCUCAC |  |  | 7.65 nM | 6.45 nM
AGAAAACAUGAGGAUCACCCAUGUGAGGAUAUCGAUGUCCAAGGGUGGGUGCGGGACUCGAGAAGGCACUUGGA | 80.6 nM | 137 nM |  | 
UUGGCACAUGAGGAUCACCCAUGUUAGGAUAUUGUGGCAGAAACAGCUGGGAAACGCACGAGAAGGGACACAUA | 33.4 nM | 38.5 nM |  | 
CCUCCACAUGAGGAUCACCCAUGUCACACUCCGUCAGGAUAUAGCCUGCAUCCGCUGUGGCUAGAAGGGACUGCUG |  |  | 332 nM | 303 nM
UGUCCAUAGCAGAAGGACAUGUAUAAUCAUGAAAACAUGAGGAUCACCCAUGUAGGAUAUGCUAUGGACUAAGAGCGAAAGCUC | 19.9 nM | 297 nM |  | 
GACUGCUGAGGAUAUACAUGAGGAUCACCCAUGUGCUUCAGCUAGGAGACUAGCAUUGGUAGAAGGUAGUAGUC | 11.1 nM | 16.1 nM |  | 
UCCUGGCGAGGAUAUACAAUGUUUUUCGCGUGUAGUUGGAAACAUGAGGAUCACCCAUGUAGAAGGUGCUACUG | 32.6 nM | 25.6 nM |  | 

Sequence | apparent Kd [1] | apparent Kd [2] | apparent Kd [3] | apparent Kd [4]
GAGGCUGGUCAGAAGGCGCUGCAGGCUGCGUAGCGAGGAUAUGACAUGAGGAUCACCCAUGUGGUAGCUGAUCCUCGGCGUUUA | 361 nM | 33.3 nM |  | 
AAUUCUAGGGUCAGCCUUAACACAUGAGGAUCACCCAUGUACAGAAGGCGAAGCAAAUGGACACUCGAGGAUAUGUACACUCCG | 6.22 nM | 8.01 nM |  | 
UUGAUUAUACAAGGAUAUCAAUUGUAAUUAAGACUUACAUGAGGAUCACCCAUGUUAAUAUUUUAUGAGAAGGUGUAUUUUCAG |  |  | 38.3 nM | 25.7 nM
CUUUUGUGAGGAUAUCAGUAGUAAAAAAAUAAAAUUACUACUGAGAAGGCACAUGAGGAUCACCCAUGUGCCUC | 13.9 nM | 12.9 nM |  | 
UGGUACUAGGGAGGAUAUGGGAAGAUACAUGAGGAUCACCCAUGUUUAAGAAUGGCGAGAGGCAACUAGAAGGCCCUAGUACCU |  |  | 271 nM | 15.6 nM
ACAUGACAUGAGGAUCACCCAUGUGAGGAUAUGCGAAAAAAAAAAAAAAAAAAAAUUGGCAGAAGGCACAAAAU | 167 nM | 180 nM |  | 
AUACUCAUGUAAGGAUAUGCAGCCGAACCGGCUGCAGAAGGUACUAUAAUACAUGAGGAUCACCCAUGUCAAAAUAAAAUAGUU |  |  | 52 nM | 21.5 nM
GGAGCUCCUGACAUGAGGAUCACCCAUGUUCACUUAUUAAAUCAGGAUAUCCUCUCGAAACGAGAGGAGAAGGGAUAUGCUCCU |  |  | 7.58 nM | 7.04 nM
GCCAUCGUAUGAGGAUAUGGCACCGAACCGGUGCCAGAAGGCAUGUCAAUAGACAUGAGGAUCACCCAUGUGUUAUCGAUGGCA |  |  | 147 nM | 13.1 nM
UUGUUACAUGAGGAUCACCCAUGUUGUUGUAGAUAAGGAUAUAUAGGAACGAGAGAAAUAAUAGAAGGUAUUAGAC |  |  | 31.7 nM | 27.2 nM
GGGCCCGGAGGAUAUACAUGAGGAUCACCCAUGUAGGGCCCGGGUAUUCCCGGGCCCUGUAGAAGGCCGGGUUU | 14.3 nM | 18.8 nM |  | 
AGCCUACAUGAGGAUCACCCAUGUCAGGAUAUCUCGCGGCGUGUCAAGUUCACACUGCAGAGAAGGGACUCGGG | 58.1 nM | 66.9 nM |  | 
GGAUCCUGGGUCAGGAUAUGCUGACAGCUUUGUCAGCAGAAGGGACAUGAGGAUCACCCAUGUGCUCGGUUUUG | 10.1 nM | 18.1 nM |  | 
ACAAAUGGAGGAUAUACAUGAGGAUCACCCAUGUAUAUCCUACAUGUGUGAUAAUAAUGUAGAAGGCCAUUUGA | 13.7 nM | 12 nM |  | 
AUUAUACAUGAGGAUCACCCAUGUAAUUAAUUAAUUAAGAUCAAGGAUAUCAGCUCGAAUAGAGCUGAGAAGGUGAUCACAUGU |  |  | 330 nM | 287 nM
AAACCUUCUGAGGAUAUCUGAGGCCCUGCGCUUAGAGAAGGUAGUACAUGAGGAUCACCCAUGUCCGCGCUGGG | 16.3 nM | 17.9 nM |  | 
UUAAAUCAUGUAGGAUAUGCAUGGCCAAGCUAGGCAGAAGGACAUGAGGAUCACCCAUGUUAUAGCUACCAAGUAAGGUGGCAA | 32.9 nM | 279 nM |  | 
CAGGUAGACUGAGGAUAUACAAUAAACAGCUAGUCUAUCUAGCUGCCUACAUGAGGAUCACCCAUGUAGAAGGCAGUCUGCCUG | 16.2 nM | 16.6 nM |  | 
CCCGCGUUUCGCGCCUACAUGAGGAUCACCCAUGUUUGUAGGCAGGAUAUCGUCCGCUCUGCGGGCGAGAAGGGCUGUUGUGGU |  |  | 90.8 nM | 84 nM

Sequence | apparent Kd [1] | apparent Kd [2] | apparent Kd [3] | apparent Kd [4]
CACAAGAAAGUCGAAGGUUGAAGUAGAAGGUCUACAACAUGACAUGAGGAUCACCCAUGUGCUAAGAAGGAUAUGCUUUAAUCG | 8.71 nM | 7.12 nM |  | 
AACAAACAUGAGGAUCACCCAUGUGAGGAUAUCGAAACAACAAACAACAAACAACAAACGAGAAGGCGCAACAA | 29.1 nM | 27.6 nM |  | 
AUUGUUUAUGUAGGAUAUGCGAGGCGAGCCUAAGCAGAAGGACAUGAGGAUCACCCAUGUAUUGCGGUCUGCGUUCAGAUCGCU | 30.5 nM | 127 nM |  | 
AUAUUUGUUUAGAAGGACAUGAGGAUCACCCAUGUCGCUGGGCGCGGGAAACCGUGGGCGGCCAUGUAGGAUAUAGGGAGAUAU | 36.6 nM | 24 nM |  | 
UAUAUAUAGUAAGGAUAUGUAAUUAUUUUAUAGACAGAAGGUACUGACAUGAGGAUCACCCAUGUUUUAGUGUGGGCAUGUAGA | 85.2 nM | 130 nM |  | 
ACAUGGUAGUAGAAGGGUAUUACUUUAGAUACAACCAUUUGUAUUGUUUAUACAGGAUAUGCUUACAUGAGGAUCACCCAUGUU | 11.3 nM | 11.1 nM |  | 
GCGGUACAUGAGGAUCACCCAUGUCAGGAUAUCCGCUGUUUGUUGAUUAGCAGGCGGUGGAGAAGGGACUUCGC | 36.6 nM | 36 nM |  | 
GGGCCCGGAGGAUAUACAUGAGGAUCACCCAUGUGCCGGGCCCAACGGGCCCGGCUGUGUAGAAGGCCGGGCCC | 13.3 nM | 12.5 nM |  | 
GUAGCAUACCGAGGAUAUUCAUAUAAUAAGUAAACAUGAGGAUCACCCAUGUAGCGAGAGCCUUGGGAGAAGGCGGAAUGCUAC |  |  | 337 nM | 58.1 nM
GGAUAUGUCGUCUACAUGAGGAUCACCCAUGUCGAUAGACAUGAGGAUAUUGAUAAGAAUUGUAUCGAGAAGGUAUGUAGGUCC |  |  | 19.3 nM | 26.7 nM
GUUUUCGCAUGAGGAUAUGCUCGCAUUUCAAGAGCAGAAGGUAUGUCUUUAGACAUGAGGAUCACCCAUGUAUUUAUCAUUGAA |  |  | 101 nM | 26.2 nM
CUUUUAUAAUAGAAGGUAGACUUCAUGAGGAUCACCCAUGUGUUGGUACUAAGGAUAUGUAAUAACAUGAGGAUCACCCAUGUU |  |  | 15.8 nM | 16.1 nM
GUCAGCUCGUGAGGAUAUACAUCACUGCUUCGGCAGUGUAUUAAGAUUACAUGAGGAUCACCCAUGUAGAAGGCACGAGCUGAU | 17.4 nM | 23.9 nM |  | 
GCAGGAUAAGUGAGGAUAUACCUCUGGAUACAGAGGUAGAAGGCACAUGAGGAUCACCCAUGUUACUCACCUGC | 11.9 nM | 33.8 nM |  | 
UUUGUUGUUGUGAGGAUAUCGUAGUUAUUUUGUAACGAGAAGGCACAUGAGGAUCACCCAUGUUUUUUGAUGGU | 22.7 nM | 90 nM |  | 
UCGCUGCGAGGAUAUACAUGAGGAUCACCCAUGUACGGGUCCGGGUCUUCGUCCAUUGGUAGAAGGCGCAGUGA | 23.1 nM | 204 nM |  | 
UUAUGUUAUGUAGGAUAUCAUUAGAUUUGUAAUUUAAUUGUUAUUUAGAUUUGAGAAGGACAUUUACAUGAGGAUCACCCAUGU | 14.8 nM | 11.7 nM |  | 
AACCAGUUGGUAGGAUAUGGUGCAGUGCCCGUACCAGAAGGACCAACAUGAGGAUCACCCAUGUUGGAAAGUCAACAUUAAUGA | 6.32 nM | 11.8 nM |  | 
